One may read the pIC50 as the negative decadic logarithm of the IC50, by convention in mol/L. By inhibition is commonly meant the share of the control response that was lost under treatment.

The results in this text go back to ChEMBL document CHEMBL2380225, “Chalcones, inhibitors for topoisomerase I and cathepsin B and L, as potential anti-cancer agents” (Bioorg Med Chem Lett, 2013).

pIC50: −log10 of the molar value. Where only a bound is given, the exact number is not on record here.

One assay has as its system SNU-638. Kind of assay: Cytotoxicity against human SNU638 cells by MTT assay. It is filed as functional, cell-based. In a few lines:
(§1)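 MTT viability assay on T47D (breast ductal carcinoma) and SNU638 (gastric cancer) human cell lines. IC50 reported as mean ± SD of three separate experiments, each run in triplicate.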
On the technique in general: Tetrazolium assays rely on reduction of a dye to a coloured formazan, in cell work by metabolically active cells.

A further assay relates to T47D. Kind of assay: Cytotoxicity against human T47D cells by MTT assay. It counts as functional, cell-based. In a few lines:
as §1

Assay [1] has as its target T1, DNA topoisomerase 1 (Homo sapiens) (UniProt P11387).
T1 sequence (whole entry): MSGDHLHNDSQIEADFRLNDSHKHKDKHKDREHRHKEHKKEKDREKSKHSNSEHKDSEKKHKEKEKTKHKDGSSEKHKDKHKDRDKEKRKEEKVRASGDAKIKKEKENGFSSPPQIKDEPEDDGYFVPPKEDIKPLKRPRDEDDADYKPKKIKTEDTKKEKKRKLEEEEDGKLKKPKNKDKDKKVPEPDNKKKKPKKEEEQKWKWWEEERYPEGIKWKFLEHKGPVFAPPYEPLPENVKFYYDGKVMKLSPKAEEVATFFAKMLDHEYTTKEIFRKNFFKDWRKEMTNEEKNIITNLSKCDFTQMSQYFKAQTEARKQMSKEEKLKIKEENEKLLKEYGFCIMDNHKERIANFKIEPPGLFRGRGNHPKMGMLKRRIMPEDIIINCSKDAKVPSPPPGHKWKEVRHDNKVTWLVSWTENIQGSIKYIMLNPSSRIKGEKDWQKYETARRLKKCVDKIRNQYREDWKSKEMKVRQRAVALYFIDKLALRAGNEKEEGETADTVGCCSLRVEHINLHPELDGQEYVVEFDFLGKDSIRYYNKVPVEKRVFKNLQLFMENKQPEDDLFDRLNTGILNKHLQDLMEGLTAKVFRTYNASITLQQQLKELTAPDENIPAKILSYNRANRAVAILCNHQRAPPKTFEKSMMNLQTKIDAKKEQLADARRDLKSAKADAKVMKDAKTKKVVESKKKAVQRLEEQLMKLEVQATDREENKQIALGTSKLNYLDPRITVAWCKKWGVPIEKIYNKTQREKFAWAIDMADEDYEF
Kind of assay: Inhibition of human topoisomerase 1 at 20 uM relative to control. In outline:
(§2)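 Supercoiled DNA relaxation assay with human topoisomerase I or II (Topogen). Compounds were tested at final 100 and 20 μM. Percent inhibition was derived from the inhibition ratio by image analysis and expressed as the mean of triplicate experiments.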

The target of a further assay is Cathepsin B (Homo sapiens, UniProt P07858). Kind of assay: Inhibition of cathepsin B (unknown origin) using RR-AMC as substrate after 30 mins by fluorescence assay.
Assay [2] addresses DNA topoisomerase 2-alpha (Homo sapiens) (UniProt P11388). Kind of assay: Inhibition of human topoisomerase 2 at 100 uM relative to control. In outline: as §2
Assay [3] has as its target T1, DNA topoisomerase 1 (Homo sapiens). Kind of assay: Inhibition of human topoisomerase 1 at 100 uM relative to control. In a few lines:
as §2

The target in a further assay is Procathepsin L (Homo sapiens, UniProt P07711). Kind of assay: Inhibition of cathepsin L (unknown origin) using Z-FR-AMC as substrate after 30 mins by fluorescence assay. In a few lines: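 Calbiochem cathepsin L (4 nM) was reductively pre-activated for 30 min at 37 °C in 0.1 M NaOAc-HCl, 1 mM EDTA, 0.1% β-mercaptoethanol, pH 5.5. Reaction started with compound plus 20 μM Z-FR-AMC and ran 30 min at room temperature. Fluorescence read at 360 nm excitation / 450 nm emission. IC50 is the mean ± SD of triplicate runs.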
Sequence of Procathepsin L (P07711 whole entry): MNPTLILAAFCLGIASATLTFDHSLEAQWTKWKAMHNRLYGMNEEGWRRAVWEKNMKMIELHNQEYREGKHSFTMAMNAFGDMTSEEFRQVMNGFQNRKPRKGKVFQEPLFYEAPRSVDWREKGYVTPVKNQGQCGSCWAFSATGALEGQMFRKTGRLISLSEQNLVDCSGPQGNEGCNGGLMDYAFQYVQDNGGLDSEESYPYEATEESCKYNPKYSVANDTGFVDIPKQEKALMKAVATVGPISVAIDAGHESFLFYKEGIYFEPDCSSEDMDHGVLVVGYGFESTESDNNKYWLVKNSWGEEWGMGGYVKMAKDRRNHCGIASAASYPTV

Assay [4] deals with DNA topoisomerase 2-alpha (Homo sapiens) (UniProt P11388). Kind of assay: Inhibition of human topoisomerase 2 at 20 uM relative to control. In outline: as §2
Sequence of DNA topoisomerase 2-alpha (Homo sapiens) (P11388 whole entry): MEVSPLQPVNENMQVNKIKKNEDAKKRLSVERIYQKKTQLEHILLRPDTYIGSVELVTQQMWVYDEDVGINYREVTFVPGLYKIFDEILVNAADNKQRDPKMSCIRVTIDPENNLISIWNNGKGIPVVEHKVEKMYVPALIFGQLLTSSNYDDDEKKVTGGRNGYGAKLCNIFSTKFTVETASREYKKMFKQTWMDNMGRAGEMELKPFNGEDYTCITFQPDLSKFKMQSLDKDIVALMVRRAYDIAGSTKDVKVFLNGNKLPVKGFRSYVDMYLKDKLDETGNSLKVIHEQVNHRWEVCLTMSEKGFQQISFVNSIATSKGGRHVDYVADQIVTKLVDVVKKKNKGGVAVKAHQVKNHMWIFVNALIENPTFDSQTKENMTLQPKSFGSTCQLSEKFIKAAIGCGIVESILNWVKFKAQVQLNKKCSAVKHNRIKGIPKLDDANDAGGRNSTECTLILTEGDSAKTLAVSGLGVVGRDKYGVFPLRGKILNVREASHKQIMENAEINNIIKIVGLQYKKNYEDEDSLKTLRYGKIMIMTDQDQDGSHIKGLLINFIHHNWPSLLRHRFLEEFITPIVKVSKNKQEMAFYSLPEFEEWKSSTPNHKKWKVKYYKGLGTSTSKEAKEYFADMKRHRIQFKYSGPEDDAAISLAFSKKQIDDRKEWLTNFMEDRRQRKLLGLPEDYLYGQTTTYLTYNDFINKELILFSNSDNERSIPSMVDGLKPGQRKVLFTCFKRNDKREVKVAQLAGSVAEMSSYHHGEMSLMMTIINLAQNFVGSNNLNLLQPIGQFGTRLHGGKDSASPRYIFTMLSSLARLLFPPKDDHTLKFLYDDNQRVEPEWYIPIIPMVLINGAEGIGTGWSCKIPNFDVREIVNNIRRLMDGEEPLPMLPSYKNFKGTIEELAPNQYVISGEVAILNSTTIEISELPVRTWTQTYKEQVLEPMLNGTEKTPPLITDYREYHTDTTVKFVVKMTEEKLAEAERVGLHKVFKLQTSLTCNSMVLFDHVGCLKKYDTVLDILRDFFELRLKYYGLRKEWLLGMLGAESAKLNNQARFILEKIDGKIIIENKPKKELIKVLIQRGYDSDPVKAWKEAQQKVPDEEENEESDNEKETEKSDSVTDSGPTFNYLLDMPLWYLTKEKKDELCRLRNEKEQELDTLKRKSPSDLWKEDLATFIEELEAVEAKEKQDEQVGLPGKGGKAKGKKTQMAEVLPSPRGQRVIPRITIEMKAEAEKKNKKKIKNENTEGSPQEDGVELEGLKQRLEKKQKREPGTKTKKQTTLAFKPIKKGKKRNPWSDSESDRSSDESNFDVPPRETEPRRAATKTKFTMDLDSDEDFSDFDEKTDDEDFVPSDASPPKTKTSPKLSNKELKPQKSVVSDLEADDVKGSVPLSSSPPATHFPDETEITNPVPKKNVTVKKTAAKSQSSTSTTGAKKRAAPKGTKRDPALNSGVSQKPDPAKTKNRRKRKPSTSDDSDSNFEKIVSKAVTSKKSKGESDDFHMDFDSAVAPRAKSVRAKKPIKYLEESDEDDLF

As to `CC[C@@]1(O)C(=O)OCc2c1cc1n(c2=O)Cc2cc3ccccc3nc2-1` [CAMPTOTHECIN], the figures for the negative logarithm of the IC50 (pIC50) in the assay on SNU-638 and in the assay with T47D were 6.55 and 7.15, respectively.
In the same order, the values of `COc1cccc2c1C(=O)c1c(O)c3c(c(O)c1C2=O)C[C@@](O)(C(=O)CO)C[C@@H]3O[C@H]1C[C@H](N)[C@H](O)[C@H](C)O1` [DOXORUBICIN] are 6.08 and 5.54.
On to `COc1cc(O)ccc1/C=C/C(=O)c1ccc(NC(C)=O)cc1`, for which the inhibition was 17.3% in assay [1], 0% in assay [2] and 100% in assay [3]. Besides, the pIC50 was 4.33 at Cathepsin B, 4.76 in the assay with SNU-638, 4.41 on Procathepsin L and 4.91 in the assay with T47D.
Take `COc1cc(O)ccc1/C=C/C(=O)c1ccc(O)cc1` [ECHINATIN]: the inhibition in assay [1] stood at 2.1%; in assay [2], 1.6%; in assay [3] it was 88.9%. Moreover, the negative logarithm of the IC50 (pIC50) against Cathepsin B was 4.24; in the assay with SNU-638 it was 4.98; against Procathepsin L, 4.52; in the assay on T47D, 4.92.
As for `COc1cc(O)ccc1C(=O)/C=C/c1ccc(F)cc1`, the inhibition was found to be 61.6% in assay [1], 0% in assay [2] and 86.1% in assay [3]. In addition, the pIC50 against Cathepsin B was below 4.00; in the assay on SNU-638, below 4.60; against Procathepsin L, 4.04; in the assay on T47D, below 4.60.
As to `COc1ccc(C(=O)/C=C/c2ccc(OC)c(Br)c2)c(O)c1`, the inhibition in assay [1] worked out at 3.8%; in assay [2] it was 1%; in assay [3] it was 5%. The pIC50 is below 4.00 on Cathepsin B and 4.34 against Procathepsin L.
With `COc1ccc(/C=C/C(=O)c2ccc(O)cc2)cc1Br`, the inhibition in assay [1] is 6.6%; in assay [2], 1.2%; in assay [3], 24.8%. Moreover, the pIC50 at Cathepsin B was below 4.00; against Procathepsin L, 4.53.
As for `COc1ccc(C(=O)/C=C/c2ccc(F)cc2)c(O)c1`, the values for the inhibition in assay [1], in assay [2] and in assay [3] were 60%, 0% and 81.2%, respectively. Besides, the pIC50 on Cathepsin B is below 4.00; in the assay on SNU-638, 4.73; against Procathepsin L, 4.01; in the assay on T47D, 4.66.
With `COc1cc([C@@H]2c3cc4c(cc3[C@@H](O[C@@H]3O[C@@H]5CO[C@@H](C)O[C@H]5[C@H](O)[C@H]3O)[C@H]3COC(=O)[C@H]23)OCO4)cc(OC)c1O` [ETOPOSIDE], the pIC50 in the assay with SNU-638 is 5.59; in the assay on T47D, 5.30.
`COc1ccc(/C=C/C(=O)c2cccs2)cc1Br`: the figures for the inhibition in assay [1], in assay [2] and in assay [3] were 2.1%, 5.8% and 74.4%, respectively. Further, the pIC50 against Cathepsin B was below 4.00; with SNU-638 it was 4.78; against Procathepsin L, below 4.00; in the assay on T47D it was 4.66.
In the case of `O=C(/C=C/c1ccc(N2CCCC2)cc1)c1ccc([N+](=O)[O-])cc1`, the inhibition in assay [1] is 77.6%; in assay [2], 96.1%; in assay [3], 91.1%; in assay [4] it was 15.3%. The negative-log IC50 (pIC50) is 4.54 at Cathepsin B, below 4.60 with SNU-638, 5.03 against Procathepsin L and 4.67 in the assay on T47D.
Regarding `O=C(/C=C/c1ccc(N2CCCC2)cc1)c1ccc(O)cc1`, the inhibition in assay [1] turned out to be 60%; in assay [2], 96.8%; in assay [3] it was 74.7%; in assay [4], 19.1%. Besides, the negative logarithm of the IC50 (pIC50) on Cathepsin B is 5.74; in the assay with SNU-638, 6.21; against Procathepsin L, 5.50; in the assay on T47D it was 5.86.
Turning to `O=C(/C=C/c1ccc(F)cc1)c1ccc(O)cc1O`, the inhibition in assay [1] stood at 56.7%; in assay [2] it was 42.2%; in assay [3], 80.2%; in assay [4], 12.6%. Also, the pIC50 was below 4.00 on Cathepsin B, 5.03 with SNU-638, below 4.00 at Procathepsin L and 5.08 in the assay with T47D.
In the case of `COc1cc(O)ccc1/C=C/C(=O)c1ccc(F)cc1`, the values for the inhibition in assay [1], in assay [2] and in assay [3] were 9.5%, 0.7% and 95.8%, respectively. The pIC50 is 4.02 against Cathepsin B, 5.20 in the assay with SNU-638, 4.14 against Procathepsin L and 5.07 in the assay on T47D.
Consider `COc1ccc(/C=C/C(=O)c2ccc(F)cc2)cc1Br`, for which the inhibition was 20.1% in assay [1], 48.7% in assay [2], 76.5% in assay [3] and 0% in assay [4]. The negative-log IC50 (pIC50) at Cathepsin B is below 4.00; in the assay with SNU-638, below 4.60; at Procathepsin L it was below 4.00; in the assay with T47D, below 4.60.
Take `O=C(/C=C/c1ccc(F)cc1)c1ccc(O)cc1`: the inhibition in assay [1] stood at 18%; in assay [2] it was 0%; in assay [3] it was 50.9%. The pIC50 against Cathepsin B was below 4.00; in the assay with SNU-638, 5.26; against Procathepsin L, below 4.00; with T47D, 4.86.
For `O=C(/C=C/c1ccc(N2CCCC2)cc1)c1ccc(F)cc1`, the inhibition in assay [1] turned out to be 73.1%; in assay [2] it was 0%; in assay [3] it was 90.6%. The pIC50 at Cathepsin B was 4.27; with SNU-638, below 4.60; against Procathepsin L, 4.25; in the assay on T47D it was below 4.60.
Turning to `COc1cc(O)ccc1/C=C/C(=O)c1ccc(N)cc1`, the negative-log IC50 (pIC50) against Cathepsin B is 4.12; on Procathepsin L it was 4.48. Also, the inhibition was found to be 0% in assay [2] and 0.8% in assay [3].
In the case of `O=C(/C=C/c1ccc(N2CCCC2)cc1)c1ccc(O)cc1O`, the inhibition was determined as 64.4% in assay [1], 0% in assay [2] and 87.1% in assay [3]. The negative-log IC50 (pIC50) on Cathepsin B is 4.54; with SNU-638, 5.24; on Procathepsin L, 5.33; in the assay on T47D it was 5.16.
Regarding `COc1ccc(/C=C/C(=O)c2ccco2)cc1Br`, the inhibition in assay [1] amounted to 8.8%; in assay [2], 24.7%; in assay [3], 92%; in assay [4] it was 0%. In addition, the negative-log IC50 (pIC50) was below 4.00 at Cathepsin B, 5.37 in the assay on SNU-638, below 4.00 against Procathepsin L and 4.96 with T47D.
`COc1ccc(/C=C/C(=O)c2ccc(O)cc2O)cc1Br`: the results for the inhibition in assay [1], in assay [2] and in assay [3] were 8.2%, 2.4% and 73.2%, respectively. For the same compound, the negative logarithm of the IC50 (pIC50) against Cathepsin B was below 4.00; with SNU-638, 5.54; against Procathepsin L, 4.17; in the assay with T47D, 5.98.
